Source: PubChem BioAssay
The sample as a whole holds a higher share of hits than the screen did.
D1 allo mod: D1 dopamine receptor (human) allosteric modulation | P21728 | HEK293 D1, CRE-luciferase, dopamine EC30 potentiation; actives deviate in either direction | B-score at 10 µM | 58,000 compounds, 5.9% hits;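 active = luminescence count or its row- and column-corrected plate score outside the 99.7% band of the plate's sample wells, on either side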
AP ELISA ortho: orthogonal test for alternative complement pathway inhibitors. Human serum alternative complement pathway, LPS-coated ELISA, C3 deposition; tested in compound mixtures. inhibition, % at 5 µM. 62,000 compounds, 0.08% hits;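 active = inhibition above 30% in each of the two pooled mixtures holding the compound, so the lower value exceeds 30%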;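 note: 0% = serum in Mg-EGTA without compound and 100% = EDTA serum blank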
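Test system: human serum alternative complement pathway, C3 deposition on LPS-coated wells; also added: Plate-bound LPS; doses: 5 µM per compound in ten-compound mixtures; schedule: 1 h at 37 °C; detection: Anti-C3 ELISA, OD 450 nm; evaluation: percent inhibition of C3 deposition onto LPS; repeats: two pool placements per compound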
MMP13 inh: blocks human MMP13 activity; P45452; inhibition, % at 4 µM; MMP-13 fTHP FRET cleavage, Mca fluorescence; AID 570; 65,000 compounds, 0.07% hits;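 active = inhibition above the mean of compound-free control plate wells plus 3 SD, cut at about 14% in these data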;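 note: 0% = DMSO wells and 100% = wells with reference MMP-13 inhibitor after basal subtraction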
hDAT+cocaine: changed human dopamine transporter uptake under cocaine IC80; B-score at 10 µM; AID 449768; LLC-PK1 hDAT cells, [14C]-dopamine uptake with cocaine IC80; actives deviate in either direction; Q01959; 110,000 compounds, 1.3% hits;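 active = Z score or B-score, a plate-position-corrected score, falls beyond the plate's 99.7% confidence bounds, in either direction; inactive = both scores lie inside the 99.7% bounds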;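 note: scored against the spread of the other compound wells on the same plate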
Target sequence (Q01959 whole entry, looked up): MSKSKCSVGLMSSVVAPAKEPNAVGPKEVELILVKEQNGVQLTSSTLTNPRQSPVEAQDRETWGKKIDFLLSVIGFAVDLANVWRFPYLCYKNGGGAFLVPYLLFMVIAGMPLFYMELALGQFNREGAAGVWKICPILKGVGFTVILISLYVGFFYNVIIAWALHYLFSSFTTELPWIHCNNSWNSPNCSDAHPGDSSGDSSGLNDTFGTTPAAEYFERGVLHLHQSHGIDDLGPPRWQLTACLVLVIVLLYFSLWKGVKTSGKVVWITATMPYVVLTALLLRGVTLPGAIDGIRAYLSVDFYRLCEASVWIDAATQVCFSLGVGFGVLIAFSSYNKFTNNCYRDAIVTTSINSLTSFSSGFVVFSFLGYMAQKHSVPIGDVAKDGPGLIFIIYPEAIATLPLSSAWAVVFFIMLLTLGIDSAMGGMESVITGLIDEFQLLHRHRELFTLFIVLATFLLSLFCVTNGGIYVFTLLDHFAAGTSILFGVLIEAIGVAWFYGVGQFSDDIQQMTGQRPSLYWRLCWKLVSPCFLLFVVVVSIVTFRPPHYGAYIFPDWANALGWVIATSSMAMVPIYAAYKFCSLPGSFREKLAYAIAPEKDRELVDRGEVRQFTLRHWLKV
Calb biofilm kill: kills Candida albicans biofilms | inhibition, % at 6 µM | C. albicans biofilm + clotrimazole, Alamar Blue | 85,000 compounds, 0.14% hits | AID 834;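 active = inhibition above 20%; inactive = inhibition below 20%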;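 note: preformed 24 hr biofilms exposed to compound for 48 hr; 0% = biofilm without compound and 100% = blank killed by clotrimazole plus chlorhexidine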
D1 mod confirm: confirmation of human D1 dopamine receptor allosteric modulators | shares compounds with D1 allo mod | HEK293 D1 CRE-luciferase, dopamine EC30 potentiation; active compounds read high | luminescence at 10 µM | 2,200 compounds, 88% hits;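 active = luminescence in either of two replicates above the same-plate mean plus 3 SD of the low-dose dopamine control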
D1 ag no DA: secondary test of D1 modulators: activity without dopamine. luminescence at 10 µM. AID 646. shares compounds with D1 allo mod. HEK293 D1 CRE-luciferase, luminescence, no dopamine; active compounds read high. 1,900 compounds, 0.8% hits; in the data active = luminescence above about 3900
Isoprot counter: alters isoproterenol CRE-luciferase response in HEK293 cells; luminescence at 10 µM; 2,200 compounds, 63% hits; shares compounds with D1 allo mod; HEK293 D1 CRE-luciferase, isoproterenol EC30 counter-screen; active compounds read high;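 active = luminescence in either replicate above plate mean of wells with a partly effective reference agonist dose plus 3 SD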;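 note: isoproterenol raises cAMP through native beta-adrenoceptor Gs so signal bypasses D1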
* = called active by the depositor; i = inactive; . = no result shown.

SMILES	D1 allo mod	AP ELISA ortho	MMP13 inh	hDAT+cocaine	Calb biofilm kill	D1 mod confirm	D1 ag no DA	Isoprot counter
COc1ccccc1NC(=O)CC1Nc2ccccc2NC1=O (stereo unspecified)	3.65*	9.7	1.2	0.185	9.2	6444*	1504	3404
N#CCc1c(C#N)c(N)nc(N2CCN(S(=O)(=O)c3ccccc3)CC2)c1C#N	5.49*	10.5	-1.7	-0.331	8.1	11684*	1432	3204*
Cc1csc(NC(=O)c2cnc3ccccn3c2=O)n1	-1.57	7.6	-6.0	.	-2.9	.	.	.
COc1ccc(C2CC(=O)Nc3ccccc3S2(=O)=O)cc1OC (stereo unspecified)	2.86*	22.4	1.4	-0.841	6.3	9916*	1608	2252
CCn1c(=NC(=O)c2ccc(N3C(=O)CCC3=O)cc2)sc2c(OC)ccc(OC)c21	9.88*	13.6	-2.5	-2.03	0.8	22036*	1820	6756*
COC(=O)c1cc(=O)n(CCc2ccccc2F)c(=Nc2ccc(F)c(Cl)c2)s1	.	.	.	1.72	10.5	.	.	.
Cc1ccc(S(=O)(=O)Nc2ccc(O)c3ncccc23)cc1	.	.	.	1.73	.	.	.	.
Cc1ccc(S(=O)(=O)Nc2cccc(NC(=O)CN3CCCCC3)c2)cc1	.	.	.	-1.18	.	.	.	.
CCOC(=O)c1[nH]c2ccccc2c1NC(C)=O	0.389	6.3	-2.0	-1.33	.	.	.	.
CNC(=O)CSc1nc2nc(C)cc(C)n2n1	.	.	.	-1.49	-0.6	.	.	.
CCCn1nc2cc(C(=O)NCCc3cccs3)ccc2c1OCC	.	.	.	0.0634	.	.	.	.
Cn1c(/C(C#N)=C/C2CC=CCC2)nc2ccccc21 (stereo unspecified)	3.79*	.	-0.3	-0.527	3.8	9264*	1596	3096
C=CCn1c(=O)c2c(C)c(C)sc2n2c(Nc3ccc(OC)cc3)nnc12	3.34*	-3.6	0.6	-0.586	2.4	10192*	1584	3324
COc1ccc(C2=NOC(C(=O)NCc3ccc(F)cc3)C2)cc1OC (stereo unspecified)	36.7*	-12.8	-4.8	.	13.3	26920*	2040	4436*
O=C(COC(=O)c1ccccc1Nc1cccc(C(F)(F)F)c1)NCc1ccco1	.	.	.	-0.511	-2.0	.	.	.
COc1ccc(OC)c(/C=N/c2oc(-c3ccco3)c(-c3ccco3)c2C#N)c1	9.5*	8.2	-3.0	-1.78	-2.4	16404*	1712	2776
O=C(O)c1nn(-c2ccccc2)nc1-c1nn(-c2ccccc2)nc1C(=O)O	0.198	15.2	-25.9	-1.12	5.0	.	.	.
COc1nc(Nc2ccc(O)cc2)nc(OC(C(F)(F)F)C(F)(F)F)n1	6.17*	-1.6	-2.0	-0.737	6.0	13552*	.	3172*
Cc1cc(C)n(-c2nc3ccccc3nc2Nc2ccc(CC(=O)O)cc2)n1	21.4*	23.1	-0.3	0.493	-9.2	7376*	1728	2624
Cc1[nH]nc2c1C(c1ccc(F)cc1)C1=C(CC(C)(C)CC1=O)N2 (stereo unspecified)	6.27*	8.0	-46.6	0.246	-4.0	12860*	1600	2756
N#Cc1nc(-c2ccccc2F)oc1NC1CCCCC1	9.74*	23.0	-307.5	0.385	0.3	18604*	1740	4284*
Cc1cc(Cl)ccc1OC(C)C(=O)N1CCCN(C(=O)C(C)Oc2ccc(Cl)cc2C)CC1 (stereo unspecified)	.	.	.	0.784	.	.	.	.
COC(=O)Nc1ccc(OCc2ccccc2)cc1	-0.51	2.9	2.1	0.131	1.1	.	.	.
CCc1cc(=O)oc2c(C)c(OCC(=O)N3CCCc4ccccc43)ccc12	.	.	.	-0.348	3.0	.	.	.
Cc1nnc(NC(=O)CSc2nnc(Cc3cccn3C)n2-c2cccc(C(F)(F)F)c2)s1	3.38*	6.6	2.4	1.13	23.5*	5796	1516	2684
SMILES	D1 allo mod	AP ELISA ortho	MMP13 inh	hDAT+cocaine	Calb biofilm kill	D1 mod confirm	D1 ag no DA	Isoprot counter
O=C(NCc1cccc(Br)c1)C1CC(c2ccc(C(F)(F)F)cc2)=NO1 (stereo unspecified)	.	.	.	-0.0968	.	.	.	.
Cc1ccc(O)c(O)c1	.	.	.	0.878	.	.	.	.
CCOC(=O)CN1C(=O)N[C@@H](CCc2ccccc2)[C@@H](C(=O)OC)[C@H]1C	.	.	.	0.0858	.	.	.	.
Nc1nc(-c2ccc(Cl)cc2)cc(C(F)(F)F)n1	19.2*	9.2	-2.8	-0.00979	8.8	19568*	1592	3456*
COc1cc(OC)c2c3c(c(C4CCCCC4)nc2c1)CCC3	.	.	.	-0.789	.	.	.	.
Cc1ccc(Nc2nc(N)nc(CSc3nncn3C)n2)cc1	.	.	.	-0.633	6.8	.	.	.
CC(C)(CO)C(O)C(=O)NCCC#N (stereo unspecified)	.	.	.	1.09	.	.	.	.
Cc1nn(Cc2ccc(Cl)cc2)c(C)c1N	.	.	.	0.19	7.1	.	.	.
CCOc1ccc(-c2noc(CCC(=O)NC)n2)cc1OCC	12.5*	-6.5	1.8	-0.486	10.2	19240*	1568	4300*
Cc1nc(NS(=O)(=O)c2ccccc2)sc1NC(=O)OC(C)C	2.36*	5.0	2.4	-0.533	.	4964	.	2348
C=CCn1c(SCc2c(C(=O)OC)sc(N)c2C(=O)OC)nnc1-c1ccc(Br)cc1	.	.	.	1.62	.	.	.	.
CCn1c(=NC(=O)CN2C(=O)CCC2=O)sc2c(OC)ccc(OC)c21	5.43*	10.0	1.3	0.0297	.	11544*	.	2636
c1coc(CNc2ncnc3sc4c(c23)CCCCC4)c1	11*	6.1	-5.9	0.749	-4.3	11680*	1516	3388*
COc1ccc([C@H]2/C=C\CN(S(=O)(=O)c3ccc4ccccc4c3)[C@@H](C)C(=O)N2Cc2ccc(F)cc2)cc1	.	.	.	0.624	.	.	.	.
Cn1nnnc1Sc1nc(-c2cccnc2)nc2ccccc12	1.66	12.3	-0.7	.	7.2	.	.	.
CCCCCCC1C(C#N)=C(N)OC2=C1C(=O)CC(C)(C)C2 (stereo unspecified)	3.67*	10.7	-1.5	0.231	8.5	12024*	1864	3280*
CCOC(=O)COc1ccsc1C(=O)OC	.	.	.	-0.0296	.	.	.	.
Cc1cc(C)n(-c2nc(C)nc(NCc3ccccc3)n2)n1	6.72*	8.0	.	0.541	6.2	14476*	1636	3492*
CCC(CC)C(=O)Nc1cccc(C(=O)Nc2ccc(S(=O)(=O)Nc3ccc(C)cc3)cc2)c1	.	.	.	-0.412	.	.	.	.
COCCCNC(=O)CN(Cc1ccc(Cl)cc1)S(C)(=O)=O	9.19*	13.8	-2.1	-0.874	4.9	5504	1488	2592
